Source: PMC5726523 (Nature chemistry, 2017)
Positions count from the first letter of the chain named.

Experiments:
NUDT2 [1] = biological target: T1, NUDT2 (Homo sapiens, UniProt P50583); assay: gel-based ABPP, blockade of probe labeling of NUDT2; type: binding; settings: read-out: apparent IC50, blockade of probe labeling of NUDT2
Outline: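 Flag-tagged NUDT2 was recombinantly expressed in HEK 293T cells. Samples were treated with test compound, then a lysine-reactive probe, and analysed by gel-based ABPP. Apparent IC50 is from blockade of probe labeling of the liganded lysine.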

K89 of NUDT2 = K89 of NUDT2 (Homo sapiens, UniProt P50583); assay: competitive isoTOP-ABPP, NUDT2 K89; type: binding
Outline: (§1)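 Human cancer cell proteomes were pretreated with an amine-reactive electrophilic fragment (50–100 μM) or DMSO, then probe 1 (100 μM). Labeled proteins were CuAAC-conjugated to isotopic TEV-cleavable azide-biotin tags (DMSO heavy, fragment light), combined and analysed by isoTOP-ABPP. R = DMSO/fragment MS1 peak ratio of probe-labeled peptides. R ≥ 4 (≥75% loss of enrichment) defines liganding.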

NUDT2 [2] = biological target: T1, NUDT2; assay: NUDT2 substrate assay; type: biochemical; settings: compared with gel-based ABPP IC50 of 2 μM
K35 in transthyretin TTR = K35 in transthyretin TTR (Homo sapiens, UniProt P02766); assay: competitive isoTOP-ABPP, TTR K35; type: binding; settings: compared with fragments 29 and 30
Outline: as §1

SIN3A-TGIF1 interaction = biological target: T2, SIN3A-TGIF1 interaction (Homo sapiens, UniProt Q96ST3); assay: co-immunoprecipitation western blot, Flag-SIN3A / Myc-TGIF1; type: biochemical; settings: 50 μM, 1 h, anti-Myc blotting
T2 sequence (Q96ST3 1-400): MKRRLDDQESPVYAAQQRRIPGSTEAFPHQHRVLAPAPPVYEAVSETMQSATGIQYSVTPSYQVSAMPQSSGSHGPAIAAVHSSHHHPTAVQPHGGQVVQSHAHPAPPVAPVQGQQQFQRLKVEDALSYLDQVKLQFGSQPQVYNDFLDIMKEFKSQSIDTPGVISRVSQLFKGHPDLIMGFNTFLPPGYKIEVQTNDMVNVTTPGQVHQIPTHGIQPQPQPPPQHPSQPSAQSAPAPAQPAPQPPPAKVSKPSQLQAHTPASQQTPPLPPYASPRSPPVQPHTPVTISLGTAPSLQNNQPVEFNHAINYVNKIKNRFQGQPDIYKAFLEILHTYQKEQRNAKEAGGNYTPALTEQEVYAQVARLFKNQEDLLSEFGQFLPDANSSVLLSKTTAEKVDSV
Outline: (§2)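 Flag-SIN3A (a.a. 1-400, WT or K155 mutants) or Flag-GFP was co-expressed in HEK 293T cells with Myc-TGIF1 or Myc-TGIF2. Lysates were treated with DMSO or test compound (50 μM, 1 h), immunoprecipitated and analysed by anti-Myc western blot. Four biological replicates, mean ± SD. Unpaired Student's t-test, WT + compound vs K155R + compound.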

[3] = biological target: T3, SIN3A K155R-TGIF1 interaction (Homo sapiens, UniProt Q96ST3, K155R); assay: co-immunoprecipitation western blot, Flag-SIN3A K155R / Myc-TGIF1; type: biochemical; settings: 50 μM, 1 h
T3 sequence (Q96ST3 1-400 K155R): T2 sequence (Q96ST3 1-400) with K155R
Outline: as §2

TGIF1-SIN3A interaction = biological target: T4, TGIF1-SIN3A interaction (Homo sapiens, UniProt Q96ST3); assay: SILAC co-immunoprecipitation-MS proteomics, SIN3A-TGIF1; type: biochemical; settings: 50 μM, 1 h, co-IP MS proteomics
T4 sequence (Q96ST3 1-400): T2 sequence (Q96ST3 1-400)
Outline: (§3)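 HEK293T cells were metabolically labeled with isotopically differentiated amino acids. Heavy cells were transfected with Flag-SIN3A and light cells with Flag-GFP. Cells were lysed and anti-Flag immunoprecipitated. Heavy and light IPs were combined, trypsin-digested and run on LC-MS/MS. SIN3A interactors were proteins enriched >five-fold over GFP. Paired comparisons were WT vs K155W-SIN3A, and DMSO vs test compound (50 μM, 1 h) on WT.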

K155 of SIN3A [4] = biological target: T5, K155 of SIN3A (Homo sapiens, UniProt Q96ST3); assay: competitive isoTOP-ABPP, SIN3A K155; type: binding; settings: 50 μM, human cancer cell proteomes
T5 sequence (Q96ST3 1-1273): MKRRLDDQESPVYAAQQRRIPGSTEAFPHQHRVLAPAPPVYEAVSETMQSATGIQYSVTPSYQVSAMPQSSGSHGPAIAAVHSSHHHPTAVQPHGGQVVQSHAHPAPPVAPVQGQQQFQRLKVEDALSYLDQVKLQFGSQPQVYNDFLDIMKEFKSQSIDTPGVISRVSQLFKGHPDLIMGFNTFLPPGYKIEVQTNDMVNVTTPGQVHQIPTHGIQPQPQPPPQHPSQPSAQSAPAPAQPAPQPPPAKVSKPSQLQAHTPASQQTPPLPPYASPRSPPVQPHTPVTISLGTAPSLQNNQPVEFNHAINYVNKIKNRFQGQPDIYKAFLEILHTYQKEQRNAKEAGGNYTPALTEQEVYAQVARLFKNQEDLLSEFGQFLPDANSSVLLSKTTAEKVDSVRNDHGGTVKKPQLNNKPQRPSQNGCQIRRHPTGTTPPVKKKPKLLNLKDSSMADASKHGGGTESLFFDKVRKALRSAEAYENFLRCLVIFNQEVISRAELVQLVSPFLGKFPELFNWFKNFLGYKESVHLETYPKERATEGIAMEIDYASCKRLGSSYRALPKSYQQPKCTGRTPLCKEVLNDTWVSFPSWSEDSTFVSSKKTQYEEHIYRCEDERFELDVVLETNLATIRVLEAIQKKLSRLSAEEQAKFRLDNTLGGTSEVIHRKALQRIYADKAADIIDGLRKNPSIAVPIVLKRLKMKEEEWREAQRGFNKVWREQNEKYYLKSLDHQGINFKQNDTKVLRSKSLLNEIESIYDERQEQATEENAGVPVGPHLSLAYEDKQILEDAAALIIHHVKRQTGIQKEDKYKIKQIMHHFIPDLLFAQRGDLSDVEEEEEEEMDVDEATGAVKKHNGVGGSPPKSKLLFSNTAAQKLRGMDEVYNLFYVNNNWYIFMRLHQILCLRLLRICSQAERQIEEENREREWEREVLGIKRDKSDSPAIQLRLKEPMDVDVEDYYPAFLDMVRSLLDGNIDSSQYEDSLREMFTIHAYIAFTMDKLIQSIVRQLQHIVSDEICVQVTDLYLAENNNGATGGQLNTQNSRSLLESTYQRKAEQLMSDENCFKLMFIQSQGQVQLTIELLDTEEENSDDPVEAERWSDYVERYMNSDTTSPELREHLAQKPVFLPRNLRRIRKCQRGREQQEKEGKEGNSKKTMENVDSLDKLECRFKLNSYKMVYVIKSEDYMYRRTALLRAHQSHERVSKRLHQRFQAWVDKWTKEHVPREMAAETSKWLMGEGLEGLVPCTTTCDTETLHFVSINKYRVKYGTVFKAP
Outline: as §1

K155 of SIN3A [5] = biological target: T6, K155 of SIN3A (Homo sapiens, UniProt Q96ST3); assay: gel-based ABPP, blockade of probe labeling of SIN3A; type: binding; settings: read-out: apparent IC50, blockade of probe labeling of K155, lysates of HEK293T cells expressing Flag-SIN3A a.a. 1-400
T6 sequence (Q96ST3 1-400): T2 sequence (Q96ST3 1-400)

SIN3A-TGIF2 interaction = biological target: T7, SIN3A-TGIF2 interaction (Homo sapiens, UniProt Q96ST3); assay: co-immunoprecipitation western blot, Flag-SIN3A / Myc-TGIF2; type: biochemical; settings: 50 μM, 1 h
T7 sequence (Q96ST3 1-400): T2 sequence (Q96ST3 1-400)
Outline: as §2

TGIF2-SIN3A interaction = biological target: T8, TGIF2-SIN3A interaction (Homo sapiens, UniProt Q96ST3); assay: SILAC co-immunoprecipitation-MS proteomics, SIN3A-TGIF2; type: biochemical; settings: 50 μM, 1 h, co-IP MS proteomics
T8 sequence (Q96ST3 1-400): T2 sequence (Q96ST3 1-400)
Outline: as §3

T1 sequence (P50583 whole entry): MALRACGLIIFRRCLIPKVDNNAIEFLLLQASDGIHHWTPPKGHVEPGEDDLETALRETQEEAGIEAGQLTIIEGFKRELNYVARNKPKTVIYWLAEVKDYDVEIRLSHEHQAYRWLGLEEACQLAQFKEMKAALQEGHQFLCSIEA
Chain of K89 of NUDT2 (P50583 whole entry, the tested form may be a part): as the sequence (P50583 whole entry) above

`COC(=O)NC(=NC(=O)OCC1c2ccccc2-c2ccccc21)n1cccn1` [fragment 49] was tested, and the IC50 (NUDT2 [1]) was 2 µM, the “reactivity with K89 of NUDT2” value (K89 of NUDT2) was “preferentially reacting” and the “IC50, inhibition of NUDT2 activity” value (NUDT2 [2]) was “equivalent IC50 value”.
For `O=C(Oc1ccc([N+](=O)[O-])cc1[N+](=O)[O-])c1cc(C(F)(F)F)cc(C(F)(F)F)c1` [fragment 31], the “targeting of K35 of TTR” value (K35 in transthyretin TTR) was “preferentially targeted”.
`O=C(Oc1c(F)c(F)c(F)c(F)c1F)c1cc(C(F)(F)F)cc(C(F)(F)F)c1` [fragment 21] was tested, and the “effect on co-immunoprecipitation of TGIF1 with SIN3A” value (SIN3A-TGIF1 interaction) was “blocked”, the “effect on SIN3A-TGIF1 interaction with K155R mutant” value [3] was “conferred resistance” and the “effect on TGIF1-SIN3A interaction” value (TGIF1-SIN3A interaction) was “strongly blocked”. The “R value (DMSO/fragment) for tryptic peptide containing K155” value (K155 of SIN3A [4]) was 20, the “blockade of probe 1 labeling of K155” value (K155 of SIN3A [4]) was over 95% and the IC50 (K155 of SIN3A [5]) was 5 µM. For the same compound, the “effect on co-immunoprecipitation of TGIF2 with SIN3A” value (SIN3A-TGIF2 interaction) was “partial blockade” and the “effect on TGIF2-SIN3A interaction” value (TGIF2-SIN3A interaction) was “marginal effect”.
